Key:
[1] = molecular target: T1, Corticotropin-releasing factor receptor 1 (Rattus norvegicus, UniProt P35353); assay: Displacement of [125I]Tyr-ovine-CRF from CRF1 receptor in rat frontal cortex homogenate by gamma counting; type: tissue-based
T1 sequence (P35353 whole entry): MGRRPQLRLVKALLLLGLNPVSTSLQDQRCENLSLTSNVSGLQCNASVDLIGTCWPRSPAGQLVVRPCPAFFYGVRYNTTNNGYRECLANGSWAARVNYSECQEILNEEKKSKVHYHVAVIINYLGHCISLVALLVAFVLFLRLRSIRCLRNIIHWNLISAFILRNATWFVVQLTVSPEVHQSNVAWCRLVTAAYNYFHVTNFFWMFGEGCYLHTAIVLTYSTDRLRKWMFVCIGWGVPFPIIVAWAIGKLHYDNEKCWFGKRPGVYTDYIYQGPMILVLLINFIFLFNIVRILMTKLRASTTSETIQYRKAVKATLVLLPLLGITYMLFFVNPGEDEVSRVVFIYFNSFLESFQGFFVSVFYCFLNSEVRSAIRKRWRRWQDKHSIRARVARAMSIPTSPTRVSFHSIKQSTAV

Rattus norvegicus = species: Rattus norvegicus; assay: Metabolic stability in rat liver microsomes assessed as compound remaining after 10 mins
Homo sapiens = species: Homo sapiens; assay: Metabolic stability in human liver microsomes assessed as compound remaining after 10 mins
[2] = Dissociation constant, pKa at pH 2 to 11 by spectrophotometric titration method; type: physicochemical
Summary of the method: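 pKa determined by a spectrophotometric titration method.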

SMILES	IC50 [1]	remaining at 10 min (Rattus norvegicus)	remaining at 10 min (Homo sapiens)	pKa [2]
Cc1cc(Nc2nc(Cl)cn([C@H](C)C3CC3)c2=O)c(C)nc1N(C)C	0.68 nM	29%	54%	–
COc1ccc(Nc2nc(Cl)cn([C@H](C)C3CC3)c2=O)c(C)n1	11 nM	60%	89%	3.2
COc1cc(C)c(Nc2nc(Cl)cn([C@H](C)C3CC3)c2=O)c(C)n1	12 nM	81%	79%	3.8
Cc1cc(Nc2nc(Cl)cn([C@H](C)C3CC3)c2=O)c(C)nc1OC(F)F	–	86%	100%	< 2
COc1nc(C)c(Nc2nc(Cl)cn([C@H](C)C3CC3)c2=O)cc1C	–	55%	77%	3.6
Cc1cc(C)c(Nc2nc(Cl)cn([C@H](C)C3CC3)c2=O)c(C)n1	65 nM	76%	87%	7.9
COc1ccc(Nc2nc(Cl)cn([C@H](C)C3CC3)c2=O)c(OC)n1	17 nM	25%	43%	–
COC[C@@H](C1CC1)n1cc(Cl)nc(Nc2c(C)nc(OC)nc2OC)c1=O	31 nM	25%	71%	–
COC[C@H](C1CC1)n1cc(Cl)nc(Nc2c(C)cc(OC(F)F)nc2C)c1=O	4.7 nM	–	–	–
Cc1nc(OC(F)F)ccc1Nc1nc(Cl)cn([C@H](C)C2CC2)c1=O	1.2 nM	–	–	< 2
Cc1nc(C(F)(F)F)ccc1Nc1nc(Cl)cn([C@H](C)C2CC2)c1=O	720 nM	–	–	–
COc1nc(C)nc(C#N)c1Nc1nc(Cl)cn([C@H](C)C2CC2)c1=O	140 nM	–	–	–
COC[C@H](C1CC1)n1cc(Cl)nc(Nc2ccc(OC(F)F)nc2C)c1=O	1.2 nM	–	–	–
Cc1cc(Nc2nc(Cl)cn([C@H](C)C3CC3)c2=O)c(C)nc1N1CCCC1	6.8 nM	26%	57%	–
CC[C@H](C)[C@H](NC(=O)[C@H](CC(=O)O)NC(=O)[C@H](CC(C)C)NC(=O)[C@H](CC(C)C)NC(=O)[C@H](CCCCN)NC(=O)[C@H](CCCN=C(N)N)NC(=O)[C@H](CC(N)=O)NC(=O)[C@H](CO)NC(=O)[C@H](Cc1cnc[nH]1)NC(=O)[C@H](C)NC(=O)[C@H](CCC(N)=O)NC(=O)[C@H](CCC(N)=O)NC(=O)[C@H](C)NC(=O)[C@H](CC(C)C)NC(=O)[C@H](CCC(N)=O)NC(=O)[C@H](CC(=O)O)NC(=O)[C@H](C)NC(=O)[C@H](CCCCN)NC(=O)[C@@H](NC(=O)[C@H](CCSC)NC(=O)[C@H](CCC(=O)O)NC(=O)[C@H](CC(C)C)NC(=O)[C@@H](NC(=O)[C@H](CCC(=O)O)NC(=O)[C@H](CCCN=C(N)N)NC(=O)[C@H](CC(C)C)NC(=O)[C@H](CC(C)C)NC(=O)[C@H](Cc1cnc[nH]1)NC(=O)[C@H](Cc1ccccc1)NC(=O)[C@@H](NC(=O)[C@H](CC(C)C)NC(=O)[C@H](CC(=O)O)NC(=O)[C@H](CC(C)C)NC(=O)[C@H](CO)NC(=O)[C@@H](NC(=O)[C@@H]1CCCN1C(=O)[C@@H]1CCCN1C(=O)[C@H](CCC(=O)O)NC(=O)[C@H](CCC(N)=O)NC(=O)[C@@H](N)CO)[C@@H](C)CC)[C@@H](C)O)C(C)C)[C@@H](C)O)C(=O)N[C@@H](C)C(N)=O	2.9 nM	–	–	–
CCOc1nc(C)c(Nc2nc(Cl)cn([C@H](C)C3CC3)c2=O)cc1C	2.7 nM	81%	93%	–
COC[C@H](C1CC1)n1cc(Cl)nc(Nc2c(C)nc(OC)nc2OC)c1=O	90 nM	18%	45%	–
COc1ccc(Nc2nc(Cl)cn([C@H](C)C3CC3)c2=O)c(C(F)(F)F)n1	1.6 nM	–	–	< 2
COc1nc(C(F)(F)F)c(Nc2nc(Cl)cn([C@H](C)C3CC3)c2=O)cc1C	1.2 nM	–	–	–
Cc1cc(OC(F)F)nc(C)c1Nc1nc(Cl)cn([C@H](C)C2CC2)c1=O	2.1 nM	84%	89%	< 2
COc1nc(C)c(Nc2nc(Cl)cn([C@H](C)C3CC3)c2=O)c(OC)n1	240 nM	81%	86%	–
COC[C@@H](C1CC1)n1cc(Cl)nc(Nc2ccc(OC(F)F)nc2C)c1=O	0.8 nM	–	–	–
